Bridge positions count the residues as written; N and C are the ends. Square brackets hold non-standard residues; d marks the D form. Peptide text beside a SMILES is read from it.
How the values were obtained:
[1] = Inhibition of growth hormone spontaneous secretion in rat anterior pituitary cells assessed as hormone level by radioimmunoassay relative to somatostatin; type: functional, Pituitary gland cell; design: scale not given: the % may be the effect or the level left
Rattus norvegicus [2] = assay: Inhibition of glucagon secretion in jugular vein dosed rat assessed using blood sample from hepatic portal vein assessed as hormone level by radioimmunoassay relative to somatostatin; type: functional; design: scale not given: the % may be the effect or the level left
Procedure, shortened: (§1)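 Rats under ether anaesthesia received test samples by jugular vein injection. Blood was drawn from the hepatic portal vein, and hormone levels were measured by specific radioimmunoassay. Six rats per point. Potency was derived from four-point bioassays with somatostatin as reference standard, with log dose-response parallelism checked.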

Rattus norvegicus [3] = assay: Inhibition of insulin secretion in jugular vein dosed rat assessed as assessed as hormone level using blood sample from hepatic portal vein by radioimmunoassay relative to somatostatin; type: functional; design: scale not given: the % may be the effect or the level left; procedure, shortened: as §1
[4] = Partition coefficient, K of the compound using system BAW at 4:1:5 ratio; type: physicochemical
[5] = Retardation factor of the compound using 2.5% pyridine, 5% 1-butanol and 90% water at pH 4.7 buffer relative to lysine and alanine by ninhydrin spray

Row | SMILES | Activity [1] [%] | Activity (Rattus norvegicus [2]) [%] | Activity (Rattus norvegicus [3]) [%] | K [4] | Rf [5]
1 | C[C@H](N)C(=O)NCC(=O)N[C@H]1CSSC[C@@H](C(=O)O)NC(=O)[C@H](CO)NC(=O)[C@H]([C@@H](C)O)NC(=O)[C@H](Cc2ccccc2)NC(=O)[C@H]([C@@H](C)O)NC(=O)[C@H](CCCCN)NC(=O)[C@H](Cc2c[nH]c3ccccc23)NC(=O)[C@H](Cc2ccc(O)cc2)NC(=O)[C@H](Cc2ccccc2)NC(=O)[C@H](CC(N)=O)NC(=O)[C@H](CCCCN)NC1=O (H-AGCKNFYWKTFTSC-OH; disulfide 3-14) | 108 | 109 | 75 | 0.23 | 0.44
2 | C[C@@H](O)[C@@H]1NC(=O)[C@H](Cc2ccccc2)NC(=O)[C@H]([C@@H](C)O)NC(=O)[C@H](CCCCN)NC(=O)[C@H](Cc2c[nH]c3ccccc23)NC(=O)[C@H](Cc2ccccc2)NC(=O)[C@H](Cc2ccccc2)NC(=O)[C@H](CC(N)=O)NC(=O)[C@H](CCCCN)NC(=O)[C@@H](NC(=O)CNC(=O)[C@@H](N)Cc2ccc(O)cc2)CSSC[C@@H](C(=O)O)NC(=O)[C@H](CO)NC1=O | 116 | 78 | 70 | 0.41 | 0.33
3 | C[C@H](N)C(=O)NCC(=O)N[C@H]1CSSC[C@@H](C(=O)O)NC(=O)[C@H](CO)NC(=O)[C@H]([C@@H](C)O)NC(=O)[C@H](Cc2ccc(O)cc2)NC(=O)[C@H]([C@@H](C)O)NC(=O)[C@H](CCCCN)NC(=O)[C@H](Cc2c[nH]c3ccccc23)NC(=O)[C@H](Cc2ccccc2)NC(=O)[C@H](Cc2ccccc2)NC(=O)[C@H](CC(N)=O)NC(=O)[C@H](CCCCN)NC1=O (H-AGCKNFFWKTYTSC-OH; disulfide 3-14) | 65 | 65 | 252 | 0.24 | 0.45
4 | C[C@H](N)C(=O)NCC(=O)N[C@H]1CSSC[C@@H](C(=O)O)NC(=O)[C@H](CO)NC(=O)[C@H]([C@@H](C)O)NC(=O)[C@H](Cc2ccccc2)NC(=O)[C@H]([C@@H](C)O)NC(=O)[C@H](CCCCN)NC(=O)[C@@H](Cc2ccc(O)cc2)NC(=O)[C@H](Cc2ccccc2)NC(=O)[C@H](Cc2ccccc2)NC(=O)[C@H](CC(N)=O)NC(=O)[C@H](CCCCN)NC1=O (H-AGCKNFF[dY]KTFTSC-OH; disulfide 3-14) | 10 | <10 | 28 | 0.24 | 0.41
5 | C[C@@H](O)[C@@H]1NC(=O)[C@H](Cc2ccccc2)NC(=O)[C@H]([C@@H](C)O)NC(=O)[C@H](CCCCN)NC(=O)[C@@H](Cc2c[nH]c3ccccc23)NC(=O)[C@H](Cc2ccccc2)NC(=O)[C@H](Cc2ccccc2)NC(=O)[C@H](CC(N)=O)NC(=O)[C@H](CCCCN)NC(=O)[C@@H](NC(=O)CNC(=O)[C@@H](N)Cc2ccc(O)cc2)CSSC[C@@H](C(=O)O)NC(=O)[C@H](CO)NC1=O | 400 | – | 659 | 0.34 | 0.38
6 | C[C@H](N)C(=O)NCC(=O)N[C@H]1CSSC[C@@H](C(=O)O)NC(=O)[C@H](CO)NC(=O)[C@H]([C@@H](C)O)NC(=O)[C@H](Cc2ccccc2)NC(=O)[C@H]([C@@H](C)O)NC(=O)[C@H](CCCCN)NC(=O)[C@H](Cc2c[nH]c3ccccc23)NC(=O)[C@H](Cc2ccccc2)NC(=O)[C@H](Cc2ccccc2)NC(=O)[C@H](CC(N)=O)NC(=O)[C@H](CCCCN)NC1=O [SOMATOSTATIN] | – | – | – | – | 0.43
7 | C[C@H](N)C(=O)NCC(=O)N[C@H]1CSSC[C@@H](C(=O)O)NC(=O)[C@H](CO)NC(=O)[C@H]([C@@H](C)O)NC(=O)[C@H](Cc2ccccc2)NC(=O)[C@H]([C@@H](C)O)NC(=O)[C@H](CCCCN)NC(=O)[C@H](Cc2c[nH]c3ccccc23)NC(=O)[C@H](Cc2ccccc2)NC(=O)[C@H](Cc2ccc(O)cc2)NC(=O)[C@H](CC(N)=O)NC(=O)[C@H](CCCCN)NC1=O (H-AGCKNYFWKTFTSC-OH; disulfide 3-14) | 29 | 14 | 12 | 0.23 | 0.38

Source: ChEMBL document CHEMBL3272171, “Tyrosylated analogues of somatostatin” (J Med Chem, 1976)
